In ChEMBL document CHEMBL4480360, “Design and characterization of a heterocyclic electrophilic fragment library for the discovery of cysteine-targeted covalent inhibitors” (Medchemcomm, 2019):

What was measured:
Format in all cases: physicochemical
[1] = Glutathione reactivity assessed as thiol reactivity rate constant at 250 uM up to 72 hrs by HPLC-MS or NMR analysis; design: unit not given beside the values
Method in brief: (§1)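 Fragment 250 µM mixed with 5 mM glutathione in PBS pH 7.4 containing 5% acetonitrile, with 100 µM indoprofen as internal standard. For fragments not detectable at 250 µM, levels were reversed (5 mM fragment, 250 µM GSH). Internal-standard-corrected AUCs were fitted by OLS linear regression. k_GSH = k_eff − k_deg, and t1/2 = ln2/k_GSH.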

[2] = Stability of the compound assessed as half life for degradation
[3] = Glutathione reactivity assessed as half life at 250 uM up to 72 hrs by HPLC-MS or NMR analysis; conditions: gsh; method in brief: as §1

| SMILES | K [1] | half-life [2] [h] | t1/2 [3] [h] |
| --- | --- | --- | --- |
| N#Cc1ccncc1 [ISONICOTINONITRILE] | 0.8837 | > 1 | 0.8 |
| N#Cc1cnccn1 | 0.0314 | > 1 | 22.5 |
| N#Cc1cccnc1 | 0.0176 | > 1 | 41 |
| Ic1ncc[nH]1 | 0.116 | > 1 | 6 |

Results, then the compound that gave them:

| K [1] | half-life [2] [h] | t1/2 [3] [h] | SMILES |
| --- | --- | --- | --- |
| 6.0573 | > 1 |  | Ic1ncco1 |
| 0.7872 | > 1 | 0.9 | Ic1nccs1 |
| 0.011 | > 1 | 63 | Brc1cncs1 |
| 0.0144 | > 1 | 48 | C#CCn1ccnc1 |
